Results taken from article PMC2139869 (The Journal of Cell Biology, 1997).
Entries after “also recorded” stand apart in the source; their conditions may differ.

System: sperm–egg plasma membrane adhesion and fusion (zona-free eggs, acrosome-reacted sperm)
Assay: In vitro sperm–egg adhesion and fusion assay with active site peptides
Type: cell-based, mouse
Conditions: peptide 500 μM, Fig. 2, FI and FR taken together
In short: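 Mice superovulated with 10 IU PMSG and 5 IU hCG 48 h apart. Metaphase II eggs collected ~12 h post-hCG, cumulus removed with hyaluronidase, zonae with chymotrypsin, then DAPI-preloaded. Peptide added 30 min before capacitated, acrosome-reacted sperm (2–4 × 10^4/ml final) and present throughout. Coincubated 30 min, 37 °C, 5% CO2, Whittingham's/3% BSA. Scored sperm bound/egg, FI and FR; 43–82 eggs per peptide.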

Q: Which “inhibition of sperm–egg binding and fusion (stated jointly)” value does the source give for SVDECDLL [ADAM 5 peptide] here?
A: Its value is “essentially no inhibition; also recorded: did not inhibit”.
